pIC50: −log10 of the molar value. Active and inactive are the calls of the source. The calls are words filed in the database; no cut-off is given here.
Tests used:
Bacillus subtilis [1] = assay: Antibacterial activity against Bacillus subtilis NCIB 3610 DS1677 harboring marker-less hag mutant assessed as inhibition of surface colony-spreading at 15 ug/ml after overnight incubation at 32 degree C relative to control; format: functional; conditions: subsp. subtilis str. NCIB 3610 DS1677
Procedure, shortened: (§1)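 DS1677 inoculated at the centre of Tryptic soy broth soft agar (7 g L⁻¹) containing compound, incubated, then average colony diameter measured. % inhibition of spreading is relative to a DMSO control. Duplicate or triplicate, with the assay repeated if replicates differed by >10% in diameter. NPG isomers at 30 µg mL⁻¹, other compounds at 15 µg mL⁻¹.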

Bacillus anthracis [2] = assay: Antibacterial activity against Bacillus anthracis Sterne assessed as inhibition of surface colony-spreading at 75 ug after overnight incubation; format: functional, organism-based
Bacillus subtilis [3] = assay: Antibacterial activity against Bacillus subtilis NCIB 3610 DS1677 harboring marker-less hag mutant assessed as inhibition of surface colony-spreading at 75 ug/ml after 24 hrs relative to control; format: functional; conditions: subsp. subtilis str. NCIB 3610 DS1677
Procedure, shortened: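 Marker-less hag mutant DS1677 on MK agarose (semi-solid, complete defined nutrients) plates containing 75 µg mL⁻¹ compound in DMSO. Control plates contained 75 µg mL⁻¹ DMSO. Colony spreading compared with control.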

Proteus mirabilis = assay: Antibacterial activity against Proteus mirabilis 7002 assessed as inhibition of swarming by plate swarm assay; format: functional, organism-based
Procedure, shortened: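 Proteus plate swarm assay. Each compound at 75 µg mL⁻¹ in the plate, with swarming judged by visible effect.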

Bacillus subtilis [4] = assay: Antibacterial activity against Bacillus subtilis NCIB 3610 DS1677 harboring marker-less hag mutant assessed as inhibition of surface colony-spreading at 30 ug/ml after overnight incubation at 32 degree C relative to control; format: functional; conditions: subsp. subtilis str. NCIB 3610 DS1677; procedure, shortened: as §1
Bacillus subtilis [5] = assay: Antibacterial activity against erythromycin-lincomycin resistant Bacillus subtilis NCIB 3610 DS64 harboring hag deletion mutant assessed as inhibition of surface colony-spreading at 75 ug/ml after 24 hrs relative to control; format: functional; conditions: subsp. subtilis str. NCIB 3610 DS64
Procedure, shortened: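 hag mutant DS64 (MLS antibiotic marker) inoculated at the centre of MK agarose plates with or without 75 µg mL⁻¹ compound, grown 24 h at 37 °C. Surface film spreading scored against the untreated plate.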

Bacillus subtilis [6] = assay: Antibacterial activity against Bacillus subtilis NCIB 3610 DS1677 harboring marker-less hag mutant assessed as inhibition of surface colony-spreading after 16 hrs relative to control; format: functional; conditions: subsp. subtilis str. NCIB 3610 DS1677, 16 h
Procedure, shortened: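 B. subtilis hag deletion strain DS1677: 3 µL of an overnight LB culture spotted on Tryptic soy broth agar (7 g L⁻¹), dried 3–4 h, with graded inhibitor levels. Plates in duplicate, grown 16 h at 32 °C. IC50 derived from measured colony diameters.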

Bacillus anthracis [7] = assay: Antibacterial activity against Bacillus anthracis Sterne assessed as inhibition of surface colony-spreading after overnight incubation; format: functional, organism-based

CO[C@H](c1ccc(S(C)(=O)=O)cc1)[C@@H](O)CO
inhibition at 15 µg/mL (Bacillus subtilis [1]): 0%

OCC(O)C(O)c1ccccc1 (mixture of isomers)
inhibition at 15 µg/mL (Bacillus subtilis [1]): 12.9%

COC[C@H](O)[C@H](OC)c1ccc(S(C)(=O)=O)cc1
inhibition at 15 µg/mL (Bacillus subtilis [1]): 0%

CS(=O)(=O)c1ccc([C@H](O)[C@H](O)CO)cc1
inhibition at 15 µg/mL (Bacillus subtilis [1]): 1.6%

CS(=O)(=O)c1ccc([C@@H](O)[C@H](O)CO)cc1
inhibition at 15 µg/mL (Bacillus subtilis [1]): 69.1%
inhibition (Bacillus anthracis [2]): Active

O=[N+]([O-])c1ccc([C@@H](O)[C@H](O)CO)cc1
inhibition (Bacillus subtilis [3]): inactive
inhibition (Proteus mirabilis): Active
inhibition at 30 µg/mL (Bacillus subtilis [4]): 16.1%

O=[N+]([O-])c1ccc([C@H](O)[C@H](O)CO)cc1
inhibition (Bacillus subtilis [3]): inactive
inhibition (Proteus mirabilis): inactive
inhibition at 30 µg/mL (Bacillus subtilis [4]): 1.5%

COC(=O)c1ccc(C(O)C(O)CO)cc1 (mixture of isomers)
inhibition at 15 µg/mL (Bacillus subtilis [1]): 0%

O=[N+]([O-])c1ccc(C(O)C(O)CO)cc1 (stereo not given)
inhibition (Bacillus subtilis [5]): Active

NS(=O)(=O)c1ccc(C(O)C(O)CO)cc1 (mixture of isomers)
inhibition at 15 µg/mL (Bacillus subtilis [1]): 4.5%

COC[C@H](O)[C@H](O)c1ccc(S(C)(=O)=O)cc1
inhibition at 15 µg/mL (Bacillus subtilis [1]): 10.1%

CS(=O)(=O)Oc1ccc(C(O)C(O)CO)cc1 (mixture of isomers)
inhibition at 15 µg/mL (Bacillus subtilis [1]): 11.5%

C=C[C@H](O)c1ccc(S(C)(=O)=O)cc1
inhibition at 15 µg/mL (Bacillus subtilis [1]): 21.3%

CS(=O)(=O)c1ccccc1[C@@H](O)[C@@H](O)CO
inhibition at 15 µg/mL (Bacillus subtilis [1]): 0%

O=[N+]([O-])c1ccc([C@H](O)[C@@H](O)CO)cc1
inhibition (Bacillus subtilis [3]): inactive
inhibition (Proteus mirabilis): inactive
inhibition at 30 µg/mL (Bacillus subtilis [4]): 0%

O=[N+]([O-])c1ccc([C@@H](O)[C@@H](O)CO)cc1
inhibition (Bacillus subtilis [3]): Active
pIC50 (Bacillus subtilis [6]): 3.91
inhibition (Proteus mirabilis): Active
inhibition at 30 µg/mL (Bacillus subtilis [4]): 24.8%
pIC50 (Bacillus anthracis [7]): < 3.82

OCC(O)C(O)c1ccc(O)cc1 (mixture of isomers)
inhibition at 15 µg/mL (Bacillus subtilis [1]): 12.9%

CSc1ccc(C(O)C(O)CO)cc1 (mixture of isomers)
inhibition at 15 µg/mL (Bacillus subtilis [1]): 0%

COC[C@H](OC)[C@H](OC)c1ccc(S(C)(=O)=O)cc1
inhibition at 15 µg/mL (Bacillus subtilis [1]): 18.5%

CS(=O)(=O)c1ccc([C@H](O)[C@@H](O)CO)cc1
inhibition at 15 µg/mL (Bacillus subtilis [1]): 0%

CS(=O)(=O)c1ccc([C@@H](O)[C@@H](O)CO)cc1
inhibition at 15 µg/mL (Bacillus subtilis [1]): 95.3%
inhibition (Bacillus anthracis [2]): Active
pIC50 (Bacillus anthracis [7]): 4.92

CS(=O)(=O)c1cccc(C(O)C(O)CO)c1 (mixture of isomers)
inhibition at 15 µg/mL (Bacillus subtilis [1]): 10.5%

— ChEMBL document CHEMBL1833891, “New inhibitors of colony spreading in Bacillus subtilis and Bacillus anthracis” (Bioorg Med Chem Lett, 2011)
